Rows were chosen to be rich in hits. Some 1.3% of all compounds tested hit in one or more screens of this group.
CHT PAM: CHT positive allosteric modulators, primary screen, cell-based, membrane potential dye, choline EC20; actives 0.49% (n = 310,000); High affinity choline transporter 1 (Homo sapiens), Q9GZV3; CHT-expressing cells; hits give high values; LV-AA mutant CHT in HEK293 cells; B-score at 10 µM;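 active means initial fluorescence not abnormally high and integrated response B-score, plate-corrected, over 3 SD above library mean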
Target sequence (Q9GZV3 whole entry, looked up): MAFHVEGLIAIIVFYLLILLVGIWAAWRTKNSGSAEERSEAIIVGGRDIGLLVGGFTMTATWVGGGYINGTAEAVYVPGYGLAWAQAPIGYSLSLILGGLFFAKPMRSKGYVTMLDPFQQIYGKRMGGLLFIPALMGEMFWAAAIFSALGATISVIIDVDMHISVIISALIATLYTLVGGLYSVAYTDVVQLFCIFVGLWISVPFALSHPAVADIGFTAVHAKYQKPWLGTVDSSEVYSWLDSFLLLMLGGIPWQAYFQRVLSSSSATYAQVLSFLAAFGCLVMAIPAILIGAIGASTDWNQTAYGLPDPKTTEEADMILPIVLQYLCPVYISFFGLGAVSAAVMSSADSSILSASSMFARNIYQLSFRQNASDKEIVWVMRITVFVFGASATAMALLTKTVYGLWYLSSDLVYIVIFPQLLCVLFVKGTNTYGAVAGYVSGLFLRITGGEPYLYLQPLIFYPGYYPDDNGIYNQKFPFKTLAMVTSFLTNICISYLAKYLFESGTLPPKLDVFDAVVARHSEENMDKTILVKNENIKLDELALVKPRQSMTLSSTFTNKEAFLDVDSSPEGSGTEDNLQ
CHT inh: inhibitors of human choline transporter CHT; High affinity choline transporter 1 (Homo sapiens), Q9GZV3; CHT-expressing cells, membrane potential dye, choline response; hits give low values; B-score at 10 µM; actives 0.86% (n = 310,000);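 active means B-score over 3 SD under the library average, and starting fluorescence ratio not unusually high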;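 further: choline stimulus applied at its EC90 after an EC20 pre-addition; B-score computed on integrated fluorescence ratio after choline addition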
procasp7 counter: procaspase-7 activators, primary screen, counter-screen for procaspase-3 activator project, biochemical, absorbance, HTS, human | recombinant procaspase-7, Ac-DEVD-pNA absorbance 405 nm; D23A/D198A/D206A triple mutant, cannot self-cleave; scale: DMSO 0, 5 µM enzyme 100 | activation, % at 8.5 µM | actives 0.093% (n = 330,000) | AID 463210, 2010;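 active means percent activation above the screen-wide mean plus 3 SD, cut at about 25% in these data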
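System: Procaspase-7 triple mutant (PC-7 D3A); measure: % activation from two-timepoint absorbance difference, scaled to controls; times: 1 h compound preincubation, 2 h substrate cleavage, 25 °C; also added: Ac-DEVD-pNA substrate, 400 µM as added; measured by: Epi-absorbance of released pNA at 405 nm, two timepoints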
proCasp3 act: activators of human procaspase-3 D3A mutant, primary screen, biochemical, absorbance, PC-3 D3A mutant, single concentration; recombinant procaspase-3 D3A, Ac-DEVD-pNA absorbance 405 nm; activation, % at 8.5 µM; actives 0.11% (n = 330,000); AID 463141, 2010;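 active means activation above the mean of all tested compounds plus 3 SD, cut at about 21% in these data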;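 further: 0% = DMSO alone and 100% = DMSO wells spiked with extra 5 µM PC-3 D3A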
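Assay system: Autoprocessing-dead procaspase-3 D3A mutant enzyme; also added: Ac-DEVD-pNA; doses: one concentration, 8.5 µM nominal, 0.8% DMSO; times: 1 h compound preincubation, 2 h substrate hydrolysis at 25 °C; technique: 405 nm absorbance of p-nitroaniline, reads at 0 and 120 min; measure: % activation between DMSO and enzyme-spiked controls; repeats: single replicate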
PC3 dual counter: procaspase-3 activators, counter-screen for dual procaspase-3/7 activator project, biochemical, absorbance, PC-3 D3A mutant, human; shares compounds with procasp7 counter; recombinant PC-3 D3A, Ac-DEVD-pNA absorbance 405 nm; aspartates 9, 28, 175 changed to alanine; 100% = enzyme control; activation, % at 8.5 µM; 290 tested, under 10 active;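 active means mean percent activation across triplicates above a set limit taken from the earlier primary procaspase-3 screen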;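 further: 0% = DMSO wells and 100% = DMSO wells with 5 µM added PC-3 D3A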
Procasp7 act: activation of procaspase-7 enzyme – biochemical, absorbance, human, dual procaspase-3/-7 activator project, confirmation | recombinant procaspase-7, Ac-DEVD-pNA absorbance 405 nm; D23A/D198A/D206A mutant that cannot self-cleave | shares compounds with procasp7 counter | AID 493115, 2011 | activation, % at 8.5 µM | 290 tested, under 10 active;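 active means mean activation above a set limit carried over from the earlier primary screen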;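 further: 0% = DMSO only and 100% = DMSO with added 5 µM PC-7 enzyme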
* = called active by the depositor; i = inactive; · = no result given.

SMILES | CHT PAM | CHT inh | procasp7 counter | proCasp3 act | PC3 dual counter | Procasp7 act
c1ccc(-c2ncc(CN3CCN(c4ccccn4)CC3)[nH]2)cc1 | i | i | 11 | -3 | · | ·
C=CC[C@@H](CC(=O)N(CCO)Cc1ccccc1)C(=O)N[C@H](C)COC(=O)[C@@H](CC=C)Cc1ccc(F)cc1 | · | · | 27* | 0 | 2 | 1
CN(C)c1ccc(-c2nn3c(-c4ccccc4Cl)nnc3s2)cc1 | i | i | 34* | -3 | -29 | -35
CCOC(=O)C(Cc1ccccc1)NC(C)=O (stereo unspecified) | i | i | -5 | 11 | · | ·
CC(Oc1ccc(C#N)cc1)C(=O)NC1CCCC1 (stereo unspecified) | · | · | -5 | 2 | · | ·
CCOC(=O)CNC(=O)N1CCCC(C(=O)c2cccc(Cl)c2)C1 (stereo unspecified) | i | i | 9 | 9 | · | ·
Cc1ccc2nc(-c3ccc(NS(=O)(=O)c4ccccc4)cc3)sc2c1 | i | i | 52* | 23* | 4 | 3
O=C(NNC(=O)C1CC(c2cccnc2)=NO1)Nc1ccccc1F (stereo unspecified) | i | i | 26* | -3 | 1 | 3
Cc1cccc(NC(=O)Nc2cc(C)cc(C)n2)c1 | i | i | -6 | -7 | · | ·
CCCCn1c(N)c(N(CC(C)C)C(=O)C2CCN(C(=O)c3ccc(Cl)cc3)CC2)c(=O)[nH]c1=O | i | i | -7 | 3 | · | ·
CCN(CC)c1ccc(C(=O)OCc2cc(=O)oc3cc(O)ccc23)cc1 | i | i | 40* | 32* | 0 | 0
C/C(=N\NC(=O)CNc1ccccc1)c1ccccc1 | i | i | 5 | 4 | · | ·
COC(=O)C1=NN(c2ccc(Cl)cc2)C2C(=O)N(c3ccccc3OC)C(=O)C12 (stereo unspecified) | i | i | 30* | 15 | 10 | 7
C=CCNC1=C(Cl)C(=O)N(c2cccc(Cl)c2Cl)C1=O | i | i | 32* | 6 | 9 | 5
COc1ccccc1[C@H]1C(c2ccccc2)=NN(c2ccccc2)[C@@H]1CO | · | · | 50* | 25* | -28 | -36
O=C(NCCCn1ccnc1)Nc1ccc2c(c1)OCO2 | i | i | 1 | 1 | · | ·
COc1ccc(-c2cc3nc(-c4ccccc4)cc(N4CCC5(CC4)OCCO5)n3n2)cc1 | i | i | 36* | 23* | -28 | -36
Cc1ccc(Cn2c(=O)c3cccnc3n(CC(=O)Nc3cccc(C(F)(F)F)c3)c2=O)cc1 | i | i | 42* | 1 | -1 | -1
O=S(=O)(NC1CCN(Cc2ccccc2)CC1)c1cccc(S(=O)(=O)N2CCOCC2)c1 | i | i | 1 | -2 | · | ·
CCSc1nnc(NC(=O)C(CC)(C(F)(F)F)C(F)(F)F)s1 | i | -5.2* | 3 | -2 | · | ·
Cc1cc(C)cc(CC2CC(=O)N(c3ccc([N+](=O)[O-])cc3)C2=O)c1 (stereo unspecified) | i | i | 0 | 8 | · | ·
N#Cc1c(N)nc2c(c1-c1ccc3c(c1)OCO3)CCc1ccccc1-2 | i | i | 30* | 16 | -30 | -34
COCCN(C(=O)C1CC(=O)N(Cc2ccccc2)C1)c1nc(-c2ccc([N+](=O)[O-])cc2)cs1 (stereo unspecified) | · | · | -23 | -17 | · | ·
